Test results reported in ChEMBL document CHEMBL1777807, “3-Substituted 3-(4-aryloxyaryl)-propanoic acids as GPR40 agonists” (Bioorg Med Chem Lett, 2011).

Legend:
[1] = molecular target: T1, Free fatty acid receptor 1 (Homo sapiens, UniProt O14842); assay: Agonist activity at human GPR40 expressed in CHO cells assessed as intracellular calcium mobilization by FLIPR assay; type: functional, cell-based
In short: (§1)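 Intracellular calcium flux read on a fluorometric imaging plate reader, giving EC50 (nM). Each reported value is the mean of at least 3 experiments, with standard deviations below 75% of the average.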

[2] = molecular target: Free fatty acid receptor 1 (Mus musculus, UniProt Q76JU9); assay: Agonist activity at mouse GPR40 expressed in CHO cells assessed as intracellular calcium mobilization by FLIPR assay; type: functional, cell-based; in short: as §1
Sequence of Free fatty acid receptor 1 (Mus musculus, UniProt Q76JU9) (Q76JU9 whole entry): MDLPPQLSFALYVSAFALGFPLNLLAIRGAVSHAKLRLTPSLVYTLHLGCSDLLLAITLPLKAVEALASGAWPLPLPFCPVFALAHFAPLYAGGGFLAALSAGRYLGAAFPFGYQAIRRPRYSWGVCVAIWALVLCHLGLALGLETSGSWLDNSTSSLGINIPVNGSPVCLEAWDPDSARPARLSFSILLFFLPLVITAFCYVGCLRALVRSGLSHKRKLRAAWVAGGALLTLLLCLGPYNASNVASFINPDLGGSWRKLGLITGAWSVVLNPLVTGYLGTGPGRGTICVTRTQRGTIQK

[3] = molecular target: T1, Free fatty acid receptor 1; assay: Inhibition of human GPR40 expressed in CHO cells by SPA based binding assay; type: cell-based
In short: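 Scintillation proximity binding assay using receptor isolated from CHO cells overexpressing human GPR40, giving IC50 (nM). Each value is the mean of at least 3 experiments, with standard deviations below 75% of the average.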

[4] = molecular target: T1, Free fatty acid receptor 1; assay: Agonist activity at human GPR40 expressed in HEK293 cells assessed as [3H]IP3 production in presence of 10% human serum; type: functional, cell-based
In short: (§2)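 IP3 production was measured in human cells as EC50 (nM). One condition included 10% human serum and the other 0.4% serum albumin, to reflect plasma protein binding.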

[5] = molecular target: T1, Free fatty acid receptor 1; assay: Agonist activity at human GPR40 expressed in HEK293 cells assessed as [3H]IP3 production in presence of 0.4% serum albumin; type: functional, cell-based; in short: as §2
Cytochrome P450 2C9 = Cytochrome P450 2C9 (Homo sapiens, UniProt P11712); assay: Inhibition of CYP2C9; type: ADME
Cytochrome P450 2D6 = Cytochrome P450 2D6 (Homo sapiens, UniProt P10635); assay: Inhibition of CYP2D6; type: ADME
Sequence of Cytochrome P450 2D6 (P10635 whole entry): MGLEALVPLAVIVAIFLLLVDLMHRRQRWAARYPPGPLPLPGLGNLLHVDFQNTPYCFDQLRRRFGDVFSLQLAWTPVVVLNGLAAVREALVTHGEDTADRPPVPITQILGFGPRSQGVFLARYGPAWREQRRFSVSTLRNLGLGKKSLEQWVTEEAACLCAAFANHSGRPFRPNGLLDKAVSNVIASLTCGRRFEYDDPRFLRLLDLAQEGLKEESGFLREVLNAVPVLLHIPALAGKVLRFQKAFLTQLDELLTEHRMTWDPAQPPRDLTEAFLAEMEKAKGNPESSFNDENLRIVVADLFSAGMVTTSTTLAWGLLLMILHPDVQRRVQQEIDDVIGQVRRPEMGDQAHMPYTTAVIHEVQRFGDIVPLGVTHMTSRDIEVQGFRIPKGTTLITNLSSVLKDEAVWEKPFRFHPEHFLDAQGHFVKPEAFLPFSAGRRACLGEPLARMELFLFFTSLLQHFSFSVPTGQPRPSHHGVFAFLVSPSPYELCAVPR

Cytochrome P450 3A4 = Cytochrome P450 3A4 (Homo sapiens, UniProt P08684); assay: Inhibition of CYP3A4; type: ADME
Sequence of Cytochrome P450 3A4 (P08684 whole entry): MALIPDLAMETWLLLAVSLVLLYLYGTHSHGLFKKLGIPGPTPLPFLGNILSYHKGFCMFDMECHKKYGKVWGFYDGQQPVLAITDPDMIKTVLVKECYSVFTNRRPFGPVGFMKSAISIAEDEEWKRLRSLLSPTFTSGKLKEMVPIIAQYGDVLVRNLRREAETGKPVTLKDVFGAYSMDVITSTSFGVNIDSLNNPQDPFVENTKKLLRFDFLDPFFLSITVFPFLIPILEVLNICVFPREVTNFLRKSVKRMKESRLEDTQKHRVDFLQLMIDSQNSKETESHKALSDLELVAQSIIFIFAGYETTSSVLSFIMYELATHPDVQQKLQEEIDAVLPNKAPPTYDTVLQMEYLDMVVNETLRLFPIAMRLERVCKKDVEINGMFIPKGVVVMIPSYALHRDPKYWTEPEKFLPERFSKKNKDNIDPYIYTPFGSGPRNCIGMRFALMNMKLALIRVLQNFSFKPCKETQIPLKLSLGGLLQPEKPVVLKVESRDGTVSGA

[6] = molecular target: Voltage-gated inwardly rectifying potassium channel KCNH2 (Homo sapiens, UniProt Q12809); assay: Inhibition of human ERG
Sequence of Voltage-gated inwardly rectifying potassium channel KCNH2 (Q12809 whole entry): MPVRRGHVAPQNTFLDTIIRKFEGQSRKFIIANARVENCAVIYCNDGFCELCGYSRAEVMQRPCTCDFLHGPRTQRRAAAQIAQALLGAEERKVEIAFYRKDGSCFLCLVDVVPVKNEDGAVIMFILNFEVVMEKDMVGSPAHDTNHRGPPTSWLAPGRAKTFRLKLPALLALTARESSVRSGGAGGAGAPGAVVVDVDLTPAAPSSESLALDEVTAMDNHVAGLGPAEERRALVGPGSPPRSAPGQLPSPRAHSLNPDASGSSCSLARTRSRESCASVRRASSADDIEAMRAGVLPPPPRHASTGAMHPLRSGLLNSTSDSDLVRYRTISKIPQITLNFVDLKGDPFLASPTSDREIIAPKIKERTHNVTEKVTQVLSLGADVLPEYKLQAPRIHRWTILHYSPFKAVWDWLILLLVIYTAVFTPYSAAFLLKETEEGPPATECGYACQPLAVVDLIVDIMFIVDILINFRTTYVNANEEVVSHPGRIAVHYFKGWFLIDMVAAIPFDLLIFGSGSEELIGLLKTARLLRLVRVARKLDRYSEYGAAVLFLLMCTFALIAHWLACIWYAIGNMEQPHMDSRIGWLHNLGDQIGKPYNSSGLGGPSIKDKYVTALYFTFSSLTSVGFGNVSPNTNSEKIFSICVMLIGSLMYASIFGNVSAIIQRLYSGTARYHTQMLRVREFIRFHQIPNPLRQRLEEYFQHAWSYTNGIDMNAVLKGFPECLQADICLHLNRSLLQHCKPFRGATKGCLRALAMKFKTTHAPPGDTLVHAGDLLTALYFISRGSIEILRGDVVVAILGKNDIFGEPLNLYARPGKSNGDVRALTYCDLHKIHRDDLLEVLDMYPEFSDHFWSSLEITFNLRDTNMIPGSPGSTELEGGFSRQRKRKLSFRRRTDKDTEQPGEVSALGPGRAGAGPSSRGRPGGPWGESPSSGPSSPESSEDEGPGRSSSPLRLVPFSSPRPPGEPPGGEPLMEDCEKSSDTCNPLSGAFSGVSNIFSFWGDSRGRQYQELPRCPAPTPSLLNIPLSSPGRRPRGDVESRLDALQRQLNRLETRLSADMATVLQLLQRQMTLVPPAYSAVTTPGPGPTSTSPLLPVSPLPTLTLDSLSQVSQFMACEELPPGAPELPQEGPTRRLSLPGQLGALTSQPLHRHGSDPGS

[7] = molecular target: Voltage-dependent L-type calcium channel subunit alpha-1C (Homo sapiens, UniProt Q13936); assay: Inhibition of Cav1.2 calcium channel
Sequence of Voltage-dependent L-type calcium channel subunit alpha-1C (Q13936 whole entry): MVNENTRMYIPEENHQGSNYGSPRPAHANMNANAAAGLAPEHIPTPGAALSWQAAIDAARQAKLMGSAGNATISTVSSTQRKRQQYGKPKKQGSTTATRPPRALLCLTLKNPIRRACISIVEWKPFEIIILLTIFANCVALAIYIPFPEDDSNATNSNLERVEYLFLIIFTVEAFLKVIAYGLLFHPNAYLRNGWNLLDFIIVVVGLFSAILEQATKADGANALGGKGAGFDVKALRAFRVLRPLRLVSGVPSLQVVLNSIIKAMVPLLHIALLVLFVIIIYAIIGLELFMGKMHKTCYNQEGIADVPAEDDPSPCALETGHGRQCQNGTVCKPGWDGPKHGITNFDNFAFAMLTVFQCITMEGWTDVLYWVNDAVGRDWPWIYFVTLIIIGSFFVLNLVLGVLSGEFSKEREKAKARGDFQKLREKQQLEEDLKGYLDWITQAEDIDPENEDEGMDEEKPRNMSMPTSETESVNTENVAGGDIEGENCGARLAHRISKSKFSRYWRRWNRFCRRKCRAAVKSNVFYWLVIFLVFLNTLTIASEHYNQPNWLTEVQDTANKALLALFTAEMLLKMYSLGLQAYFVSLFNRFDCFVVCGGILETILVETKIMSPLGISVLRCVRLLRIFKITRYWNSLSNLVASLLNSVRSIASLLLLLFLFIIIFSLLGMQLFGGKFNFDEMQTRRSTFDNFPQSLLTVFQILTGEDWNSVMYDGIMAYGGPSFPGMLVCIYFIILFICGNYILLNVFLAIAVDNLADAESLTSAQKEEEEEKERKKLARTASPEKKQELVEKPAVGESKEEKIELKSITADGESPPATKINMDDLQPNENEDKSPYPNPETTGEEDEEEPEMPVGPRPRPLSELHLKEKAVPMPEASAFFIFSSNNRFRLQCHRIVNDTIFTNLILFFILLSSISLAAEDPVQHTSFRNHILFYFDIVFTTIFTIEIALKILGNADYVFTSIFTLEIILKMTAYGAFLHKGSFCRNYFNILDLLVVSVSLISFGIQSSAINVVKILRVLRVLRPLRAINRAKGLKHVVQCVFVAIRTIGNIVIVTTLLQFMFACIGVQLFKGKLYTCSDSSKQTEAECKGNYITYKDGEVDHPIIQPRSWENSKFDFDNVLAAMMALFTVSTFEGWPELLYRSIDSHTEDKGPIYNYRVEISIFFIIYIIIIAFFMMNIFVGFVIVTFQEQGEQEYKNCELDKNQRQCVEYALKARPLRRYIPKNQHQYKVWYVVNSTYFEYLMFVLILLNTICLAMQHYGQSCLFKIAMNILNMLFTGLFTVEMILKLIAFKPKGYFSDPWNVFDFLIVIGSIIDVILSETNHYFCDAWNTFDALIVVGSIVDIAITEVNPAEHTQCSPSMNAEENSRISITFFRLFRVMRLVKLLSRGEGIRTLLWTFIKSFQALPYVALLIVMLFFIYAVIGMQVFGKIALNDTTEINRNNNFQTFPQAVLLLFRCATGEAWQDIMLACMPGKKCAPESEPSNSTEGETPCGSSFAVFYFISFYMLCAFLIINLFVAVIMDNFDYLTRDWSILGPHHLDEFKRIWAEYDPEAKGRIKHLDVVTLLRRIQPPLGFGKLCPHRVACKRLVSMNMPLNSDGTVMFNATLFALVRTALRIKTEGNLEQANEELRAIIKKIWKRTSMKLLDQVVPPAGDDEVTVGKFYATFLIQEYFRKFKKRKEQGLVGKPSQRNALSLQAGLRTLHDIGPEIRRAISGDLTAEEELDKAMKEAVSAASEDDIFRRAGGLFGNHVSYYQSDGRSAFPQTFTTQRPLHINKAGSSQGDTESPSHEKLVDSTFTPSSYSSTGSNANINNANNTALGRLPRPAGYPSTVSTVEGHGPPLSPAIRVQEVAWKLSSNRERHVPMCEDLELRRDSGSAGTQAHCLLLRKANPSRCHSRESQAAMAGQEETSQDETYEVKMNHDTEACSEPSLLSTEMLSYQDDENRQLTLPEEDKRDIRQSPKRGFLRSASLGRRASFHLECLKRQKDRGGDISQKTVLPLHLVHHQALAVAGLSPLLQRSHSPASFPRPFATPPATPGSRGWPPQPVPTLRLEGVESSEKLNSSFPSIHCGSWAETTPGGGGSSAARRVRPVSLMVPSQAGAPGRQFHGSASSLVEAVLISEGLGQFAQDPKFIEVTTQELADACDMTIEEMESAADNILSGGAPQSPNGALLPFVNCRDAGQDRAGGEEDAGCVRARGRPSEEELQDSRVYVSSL

[8] = Plasma clearance in mouse; type: ADME, organism-based
[9] = Volume of distribution in mouse; type: ADME, organism-based; details: in vivo
[10] = Half life in mouse; type: ADME, organism-based; details: in vivo
[11] = Oral bioavailability in mouse; type: ADME, organism-based; details: in vivo
[12] = Cmax in mouse; type: ADME, organism-based; details: in vivo
[13] = Tmax in mouse; type: ADME, organism-based; details: in vivo
Mus musculus = assay: Inhibition of glucose AUC in dextrose-treated lean mouse blood at 10 mg/kg, po treated 1 hr prior to dextrose challenge by intraperitoneal glucose tolerance test; type: functional

T1 sequence (O14842 whole entry): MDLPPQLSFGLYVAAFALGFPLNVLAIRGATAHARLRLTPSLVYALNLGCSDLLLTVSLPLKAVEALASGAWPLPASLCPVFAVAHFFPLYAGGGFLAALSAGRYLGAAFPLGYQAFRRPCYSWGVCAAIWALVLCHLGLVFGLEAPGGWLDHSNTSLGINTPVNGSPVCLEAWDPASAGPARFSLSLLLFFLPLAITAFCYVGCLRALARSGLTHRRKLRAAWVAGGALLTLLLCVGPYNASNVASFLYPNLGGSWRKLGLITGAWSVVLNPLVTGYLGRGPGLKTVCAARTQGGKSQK

| Compound | EC50 [1] | EC50 [2] | IC50 [3] | other results |
| --- | --- | --- | --- | --- |
| CC#C[C@H](c1ccc(Oc2ccc(C(F)(F)F)cc2OC(F)F)cc1)[C@H]1OC(=O)NC1=O (racemic) | 7580 nM | 7060 nM | 2410 nM |  |
| O=C(O)CCc1ccc(Oc2ccc(C(F)(F)F)cc2Cl)cc1 | 686 nM |  |  |  |
| CC(CC(=O)O)c1ccc(Oc2ccc(Cl)cc2Cl)cc1 (racemic) | 2480 nM |  |  |  |
| O=C(O)CCc1ccc(Oc2ccc(Cl)cc2Cl)cc1 | 1360 nM |  |  |  |
| CC#CC(c1ccc(OCc2ccccc2)cc1)C1OC(=O)NC1=O (racemic) | 954 nM | 3710 nM | 4400 nM |  |
| CC#C[C@]1(c2ccc(Oc3ccc(C(F)(F)F)cc3Cl)cc2)C[C@H]1C(=O)O (racemic) | 24500 nM | > 40000 nM | > 10000 nM |  |
| O=C(O)C(Cc1ccc(Oc2ccc(C(F)(F)F)cc2Cl)cc1)C(=O)O | 970 nM |  |  |  |
| CC#CC(CC(=O)O)c1ccc(Oc2nccnc2C#N)cc1 (racemic) | 1580 nM | 985 nM | 2490 nM |  |
| CC#CC(CC(=O)O)c1ccc(Oc2ncc(Br)cn2)cc1 (racemic) | 1570 nM | 1480 nM | 433 nM |  |
| CC#C[C@]1(c2ccc(Oc3ccc(C(F)(F)F)cc3Cl)cc2)C[C@@H]1C(=O)O (racemic) | 2820 nM | 871 nM | 3440 nM |  |
| O=C1NC(=O)C(Cc2ccc(Oc3ccc(F)cc3)cc2)S1 (stereo unspecified) | 474 nM |  |  |  |
| CC#CC(CC(=O)O)c1ccc(Oc2ccc(C(F)(F)F)c3ccccc23)cc1 (racemic) | 1400 nM | 1250 nM | 211 nM |  |

Now those with a lower EC50 [1], led by results:

| EC50 [1] | EC50 [2] | IC50 [3] | Compound | other results |
| --- | --- | --- | --- | --- |
| 108 nM | 95 nM | 30 nM | CC#CC(CC(=O)O)c1ccc(Oc2ncc(C(F)(F)F)cc2Cl)cc1 (racemic) | EC50 [4]: 409 nM |
| 42 nM | 48 nM | 23 nM | CC#CC(CC(=O)O)c1ccc(Oc2ccc(C#N)cc2Cl)cc1 (racemic) | EC50 [4]: 519 nM; EC50 [5]: 597 nM |
| 113 nM | 104 nM | 49 nM | CC#CC(CC(=O)O)c1ccc(Oc2ccc(C(F)(F)F)cc2OC(F)F)cc1F (racemic) | EC50 [4]: 306 nM; EC50 [5]: 349 nM; IC50 (Cytochrome P450 2C9): 28000 nM; IC50 (Cytochrome P450 2D6): > 50000 nM; IC50 (Cytochrome P450 3A4): > 50000 nM; IC50 [6]: 25000 nM; IC50 [7]: 25600 nM |
| 51 nM | 100 nM | 23 nM | CC#CC(CC(=O)O)c1ccc(OC2CCCc3nc(-c4ccc(C)cc4)sc32)cc1 (mixture of isomers) |  |
| 124 nM | 266 nM | 19 nM | CC#CC(c1ccc(Oc2ccc(C(F)(F)F)cc2OC(F)F)cc1)C1OC(=O)NC1=O (racemic) | EC50 [4]: 224 nM; EC50 [5]: 249 nM |
| 114 nM | 124 nM | 312 nM | CC#CC(CC(=O)O)c1ccc(OC2CCCC2)cc1 (racemic) |  |
| 94 nM | 127 nM | 40 nM | CC#CC(CC(=O)O)c1ccc(Oc2ccc(C(F)(F)F)cc2C)cc1 (racemic) |  |
| 394 nM | 149 nM | 342 nM | CC#CC(CC(=O)O)c1ccc(Oc2nccc3ccccc23)cc1 (racemic) |  |
| 31 nM | 47 nM | 42 nM | CC#CC(CC(=O)O)c1ccc(O[C@@H]2CCc3ccccc32)cc1 (mixture of isomers) |  |
| 71 nM | 77 nM | 12 nM | CC#CC(CC(=O)O)c1ccc(Oc2ccc(C(F)(F)F)cc2OC(F)F)cc1 (racemic) | EC50 [4]: 436 nM; EC50 [5]: 455 nM; clearance [8]: 0.49 mL/min/kg; Vd [9]: 0.31 L/kg; half-life [10]: 7.8 h; bioavailability [11]: 112%; Cmax [12]: 12 µM; Tmax [13]: 4 h; inhibition in vivo at 10 mg/kg (Mus musculus): 66%; IC50 (Cytochrome P450 2C9): > 50000 nM; IC50 (Cytochrome P450 2D6): > 50000 nM; IC50 (Cytochrome P450 3A4): > 50000 nM; IC50 [6]: > 60000 nM; IC50 [7]: > 30000 nM |
| 130 nM | 136 nM | 151 nM | CC#C[C@@H](c1ccc(Oc2ccc(C(F)(F)F)cc2OC(F)F)cc1)[C@H]1OC(=O)NC1=O (racemic) | clearance [8]: 0.85 mL/min/kg; Vd [9]: 0.47 L/kg; half-life [10]: 7 h; bioavailability [11]: 93%; Cmax [12]: 5.5 µM; Tmax [13]: 4.7 h; IC50 (Cytochrome P450 3A4): > 50000 nM; IC50 [7]: 5100 nM |
| 85 nM | 88 nM | 36 nM | CC#CC(CC(=O)O)c1ccc(Oc2ccc(C#N)cc2Br)cc1 (racemic) |  |
| 53 nM | 93 nM | 13 nM | CC#CC(CC(=O)O)c1ccc(Oc2ccc(C#N)c3ccccc23)cc1 (racemic) | EC50 [4]: 172 nM; EC50 [5]: 247 nM |
